Bioassay records: PubChem, several laboratories
A selection: hits, their analogues and other compounds. The true share with any hit is near 5%.
UPR CHOP act: activators of apoptotic CHOP UPR arm, primary screen, cell-based, CHO-CHOP luciferase reporter, luminescence, uHTS. activation, % at 10 µM. UPR activation; percent of tunicamycin response over DMSO baseline. AID 449763, 2010. hit rate 0.34% among 330,000;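 active = at 10 µM dose, activation of 40% or more, normalized to positive control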;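 note: 100% = tunicamycin at 10 µg/mL and 0% = DMSO alone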
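System: CHO-CHOP luciferase reporter cell line | Buffer or medium: F12 medium containing 10% fetal bovine serum | Doses: One dose, 10 µM in 0.5% DMSO | Times: 6 h compound exposure at 37 °C after overnight seeding | Signal: Luciferase luminescence | Read-out: % activation vs tunicamycin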
CSC inhib: cancer stem cell viability inhibitors, primary screen, luminescence | cancer stem cell-like cells viability | inhibition, % at 7.5 µM | hit rate 1.1% among 300,000 | AID 2717, 2010; in the data active = inhibition above about 75%; inconclusive = no clear call, values can overlap the other calls; tested in HMLE shEcad cells
Beta cell apopt: inhibitors of cytokine-induced beta cell apoptosis, primary screen, luminescence; INS-1E cytokine-induced death, ATP luminescence, 48 h; percent of positive-control rescue, neutral wells zero; protection from apoptosis, % (test concentration not listed); hit rate 0.8% among 300,000; AID 435005, 2010;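 active = Every replicate reaches about 75%, or at least half do and their mean reaches it too, limit read from the data; inconclusive = At least half of replicates reach the limit but their mean does not; inactive = Under half of replicates reach the limit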;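 note: 0% = cytokine-treated negative control wells and 100% = positive control rescue; higher means more ATP so stronger rescue from cytokine killing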
Mdm2 MdmX PPI: inhibitors of human Mdm2-MdmX association, primary screen, cell-based, luminescence, split luciferase, SaOS-2, uHTS; Protein Mdm4 (Homo sapiens) + E3 ubiquitin-protein ligase Mdm2 (Homo sapiens), …; SaOS-2 split-luciferase Mdm2/MdmX complementation; inhibition, % at 8 µM; hit rate 3% among 330,000;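 active = inhibition of at least 50% at 8 µM in the primary screen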
Target sequence (O15151 whole entry, looked up): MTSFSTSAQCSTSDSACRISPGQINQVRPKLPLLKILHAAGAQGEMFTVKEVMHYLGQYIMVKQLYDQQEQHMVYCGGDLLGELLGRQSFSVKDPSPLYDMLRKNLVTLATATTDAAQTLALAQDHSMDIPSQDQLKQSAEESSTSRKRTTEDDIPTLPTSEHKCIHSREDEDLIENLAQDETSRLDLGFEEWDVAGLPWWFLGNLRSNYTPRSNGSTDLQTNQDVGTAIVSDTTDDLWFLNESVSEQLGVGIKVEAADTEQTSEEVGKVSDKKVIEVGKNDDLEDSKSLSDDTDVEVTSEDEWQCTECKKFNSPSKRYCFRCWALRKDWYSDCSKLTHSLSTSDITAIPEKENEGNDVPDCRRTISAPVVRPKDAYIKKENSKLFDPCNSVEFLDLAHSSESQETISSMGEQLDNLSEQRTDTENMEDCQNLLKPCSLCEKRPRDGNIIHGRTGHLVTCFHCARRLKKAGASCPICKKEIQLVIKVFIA
Target sequence (Q00987 whole entry, looked up): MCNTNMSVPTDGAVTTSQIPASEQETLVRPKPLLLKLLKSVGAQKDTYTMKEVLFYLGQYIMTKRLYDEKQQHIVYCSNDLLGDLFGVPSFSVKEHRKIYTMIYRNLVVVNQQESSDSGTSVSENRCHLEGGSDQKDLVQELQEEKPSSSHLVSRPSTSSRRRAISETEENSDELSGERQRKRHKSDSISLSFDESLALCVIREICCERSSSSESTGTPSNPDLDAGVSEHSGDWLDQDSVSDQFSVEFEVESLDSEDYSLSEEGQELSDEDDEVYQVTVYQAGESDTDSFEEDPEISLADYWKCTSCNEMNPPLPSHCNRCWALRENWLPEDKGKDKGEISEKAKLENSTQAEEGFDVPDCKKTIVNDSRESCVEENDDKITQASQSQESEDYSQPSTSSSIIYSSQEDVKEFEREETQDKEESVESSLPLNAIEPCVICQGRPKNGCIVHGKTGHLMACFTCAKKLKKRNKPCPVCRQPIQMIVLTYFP
UPR XBP1 act: activators of adaptive XBP1 UPR arm, primary screen, cell-based, CHO-XBP1 luciferase reporter, luminescence, uHTS; IRE1-XBP1 UPR activation; percent of tunicamycin response, DMSO as zero; activation, % at 20 µM; hit rate 0.33% among 330,000; AID 463104, 2010;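 active = versus positive control, 20 µM dose yields 30% or more activation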;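 note: 100% = tunicamycin at 10 µg/mL and 0% = DMSO only wells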
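assay system = CHO-XBP1 luciferase reporter cells | amount = 1000 cells/well | buffer or medium = F12 plus 10% FBS | compound dosing = single point, 20 µM final compound, 1% DMSO | incubation = 16-18 h cell attachment at 37 °C, then 6 h compound exposure | detection = Steady-Glo luminescence read | controls = tunicamycin 10 µg/mL and vehicle-only wells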
T cruzi inh: inhibitors of intracellular T. cruzi growth, primary screen, luminescence, NIH3T3 host cells | T. cruzi beta-gal in NIH3T3, 90 h | inhibition, % (test concentration not listed) | hit rate 1.4% among 300,000 | AID 1885, 2009;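 active = mean inhibition across valid replicates above about 55%, limit read from the data; inconclusive = mean below that limit but half or more replicates reach it; inactive = mean below it, under half of replicates reach it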;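 note: signal also drops with host cell toxicity which is not excluded here; 0% = plate median of DMSO wells and 100% = zero luminescence signal; higher percent means less beta-gal luminescence so fewer parasites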
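Assay system: NIH/3T3 fibroblasts plus reporter T. cruzi. Amount: NIH/3T3 cells, 5,000 per well. Buffer or medium: DMEM, 2% fetal bovine serum. Doses: compound pinned at 50 nL/well, DMSO. Schedule: ≥90 h infection period, 3 h prior cell attachment. Signal: luminescent β-galactosidase signal after 60 min lysis. Read-out: parasite load inhibition, %.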
* marks the source's active call; other numbers are inactive results.

Results for CN(C)c1ccc(C(=S)NCc2ccco2)cc1 ?
UPR CHOP act: -7; CSC inhib: 2; Beta cell apopt: -3; Mdm2 MdmX PPI: -49; UPR XBP1 act: -9; T cruzi inh: -13

How did CCOc1ccc2nc(N(CCCN(C)C)C(=O)c3ccc4c(c3)CCCC4)sc2c1 do in these assays?
UPR CHOP act: 1; CSC inhib: -6; Beta cell apopt: 18; Mdm2 MdmX PPI: 46; UPR XBP1 act: -5; T cruzi inh: 36

Results for COc1cc(/C=C(\C#N)c2nc3ccccc3[nH]2)ccc1Oc1ccc([N+](=O)[O-])cn1 ?
UPR CHOP act: 8; CSC inhib: 18; Beta cell apopt: 21; Mdm2 MdmX PPI: 17; UPR XBP1 act: 10; T cruzi inh: 62*

What do the screens show for `Cc1ccc2ccc3cccnc3c2n1`?
CSC inhib: -10; Beta cell apopt: 86*; T cruzi inh: inconclusive

Results for Cc1cc(Cl)c(OCCCNCc2ccccc2)c(Br)c1 ?
UPR CHOP act: -1; CSC inhib: 37; Beta cell apopt: 13; Mdm2 MdmX PPI: 37; UPR XBP1 act: 1; T cruzi inh: 56*

Results for COC(=O)C(=NNc1c(C)n(C)n(-c2ccccc2)c1=O)C(=O)OC ?
UPR CHOP act: -1; CSC inhib: -14; Beta cell apopt: -1; Mdm2 MdmX PPI: -27; UPR XBP1 act: -1; T cruzi inh: -3

How did NC(=S)N/N=C/c1ccc2ccccc2c1 do in these assays?
UPR CHOP act: 6; CSC inhib: 0; Beta cell apopt: 6; Mdm2 MdmX PPI: 18; UPR XBP1 act: 6; T cruzi inh: 58*

How did CCC1Oc2ccccc2N(CC(=O)NCC2CCCO2)C1=O (centres undefined) do in these assays?
UPR CHOP act: 1; CSC inhib: -9; Beta cell apopt: -10; Mdm2 MdmX PPI: 3; UPR XBP1 act: -3; T cruzi inh: 1

Results for O=C(Nc1nc2ccccc2[nH]1)c1cccs1 ?
UPR CHOP act: 0; CSC inhib: 3; Beta cell apopt: 9; Mdm2 MdmX PPI: -80; UPR XBP1 act: 0; T cruzi inh: -3

How did Cc1ccc(NC(=S)N2CCN(CCN3C(=O)c4cccc5cccc(c45)C3=O)CC2)cc1 do in these assays?
UPR CHOP act: 2; CSC inhib: 5; Beta cell apopt: 14; Mdm2 MdmX PPI: -9; UPR XBP1 act: -1; T cruzi inh: 74*

How did Cc1ccc(S(=O)(=O)N2CCCCC2c2cccnc2)c(C)c1C (centres undefined) do in these assays?
UPR CHOP act: -1; CSC inhib: 15; Beta cell apopt: 98*; Mdm2 MdmX PPI: -9; UPR XBP1 act: -2; T cruzi inh: 54

How did N#C/C(=C/C=C/c1ccccc1)C(=O)Nc1ccccc1 do in these assays?
UPR CHOP act: 3; CSC inhib: 4; Beta cell apopt: 4; Mdm2 MdmX PPI: 26; UPR XBP1 act: -1; T cruzi inh: 69*

What do the screens show for `CCOc1ccc(C(=O)C[n+]2cccc3cc(C)ccc32)cc1`?
UPR CHOP act: 0; CSC inhib: -3; Beta cell apopt: -29; Mdm2 MdmX PPI: 13; UPR XBP1 act: 1; T cruzi inh: 68*

What do the screens show for `CCOC(=O)c1ccc(NC(=O)c2ccccc2)cc1`?
UPR CHOP act: 7; CSC inhib: -7; Beta cell apopt: 0; Mdm2 MdmX PPI: -65; UPR XBP1 act: 2; T cruzi inh: 0

What do the screens show for `CC(Oc1ccc(Br)cc1)c1nc2c3ccccc3nc(=S)n2[nH]1` (centres undefined)?
UPR CHOP act: 0; CSC inhib: 15; Beta cell apopt: 99*; Mdm2 MdmX PPI: 9; UPR XBP1 act: 5; T cruzi inh: 18

What do the screens show for `COC(=O)c1c(NC(=O)c2ccccc2)sc2c1CC(C)(C)OC2`?
UPR CHOP act: 4; CSC inhib: 80*; Beta cell apopt: -2; Mdm2 MdmX PPI: -9; UPR XBP1 act: 8; T cruzi inh: -17

How did Cc1ccc2nc(C3CCCN(C(=S)Nc4ccccc4C)C3)[nH]c2c1 (centres undefined) do in these assays?
UPR CHOP act: -1; CSC inhib: 7; Beta cell apopt: 9; Mdm2 MdmX PPI: 21; UPR XBP1 act: -3; T cruzi inh: 67*

Results for CCc1ccc(-c2cc(C(F)(F)F)n3nc(C(=O)Nc4c(C)nn(Cc5ccccc5C)c4C)cc3n2)s1 ?
UPR CHOP act: 4; Beta cell apopt: 24; Mdm2 MdmX PPI: 15; UPR XBP1 act: 2; T cruzi inh: 59*

How did CC(=O)c1ccc(NC(=O)c2ccc([N+](=O)[O-])o2)cc1 do in these assays?
UPR CHOP act: 28; CSC inhib: 80*; Beta cell apopt: -8; Mdm2 MdmX PPI: 12; UPR XBP1 act: -3; T cruzi inh: 6

What do the screens show for `COc1ccc(OC2C(=O)N(Cc3ccc4c(c3)OCO4)C2c2sccc2C)cc1` (centres undefined)?
UPR CHOP act: 0; CSC inhib: 117*; Beta cell apopt: 10; Mdm2 MdmX PPI: 12; UPR XBP1 act: -2; T cruzi inh: 40

Results for CCN(CC(O)CON=C1c2ccccc2-c2ccccc21)S(=O)(=O)c1ccc(C)cc1 (centres undefined) ?
UPR CHOP act: 0; CSC inhib: 46; Beta cell apopt: 5; Mdm2 MdmX PPI: 22; UPR XBP1 act: 3; T cruzi inh: 62*

Results for Cc1onc(-c2ccccc2)c1C(=O)N1CCN(c2ccc([N+](=O)[O-])cc2)CC1 ?
UPR CHOP act: 0; CSC inhib: -6; Beta cell apopt: -3; Mdm2 MdmX PPI: 6; UPR XBP1 act: -3; T cruzi inh: -5

Results for CN(C)CCNC(=O)C1CC(=O)N(c2ccc(F)c(Cl)c2)C1 (centres undefined) ?
UPR CHOP act: 0; CSC inhib: -7; Beta cell apopt: 5; Mdm2 MdmX PPI: -11; UPR XBP1 act: -2; T cruzi inh: 37

How did COc1ccc(NC(C)=O)cc1NS(=O)(=O)c1ccc2c(c1)OCCO2 do in these assays?
UPR CHOP act: -1; CSC inhib: -9; Beta cell apopt: -2; Mdm2 MdmX PPI: 16; UPR XBP1 act: 0

Results for Cc1ccc(NC(=O)CSCC(=O)NCCc2ccccn2)c(C)c1 ?
UPR CHOP act: 0; CSC inhib: -15; Beta cell apopt: -3; Mdm2 MdmX PPI: -6; UPR XBP1 act: -2; T cruzi inh: -9

Results for O=C(Nc1ccc(Cl)c(-c2nc3ccccc3[nH]2)c1)c1ccc2c(c1)OCO2 ?
UPR CHOP act: 2; CSC inhib: 0; Beta cell apopt: 2; Mdm2 MdmX PPI: 6; UPR XBP1 act: 5; T cruzi inh: 26

How did O=C(CN1C(=O)COc2ccccc21)N(Cc1cccnc1)Cc1ccccc1F do in these assays?
UPR CHOP act: -1; CSC inhib: -14; Beta cell apopt: 1; Mdm2 MdmX PPI: -13; UPR XBP1 act: 1; T cruzi inh: 76*
